Measured values published in article PMC8369490 (ACS Infectious Diseases, 2021).
Converted amounts (≈) assume the structure as drawn.

Columns and labels:
E. coli MC4100 cells = experiment: Potentiation of antibiotics; format: cell-based, Escherichia coli; conditions: E. coli MC4100, LB, 10 h
[1] = system: Staphylococcus aureus MRSA; experiment: MIC against bacterial strains; format: cell-based; conditions: 10 h
In short: (§1)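 Broth dilution in LB or MHB-II. Bacteria grown to mid-log at 37 °C in flasks, diluted to OD600 0.001 and added 1:1 to medium with 2-fold increasing test compound (0.5% DMSO final). Incubated at 37 °C in a plate reader with continuous linear shaking; OD600 every 15 min for 10 h. MIC is the lowest concentration with no growth detectable by OD600 at 10 h.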

Pseudomonas aeruginosa = experiment: MIC against bacterial strains; format: cell-based; conditions: 10 h
In short: as §1

E. coli MC4100 bamA101 = experiment: Growth inhibition of bamA101 knockdown strain versus wild-type; format: cell-based, Escherichia coli; conditions: E. coli MC4100 bamA101, MHB-II, 10 h
In short: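 Wild-type MC4100 and bamA101 knockdown cells grown to mid-log at 37 °C, diluted to OD600 0.001 and mixed 1:1 with MHB-II containing 2-fold increasing test compound (0.5% DMSO final) in 96-well plates. Incubated at 37 °C with continuous linear shaking; OD600 read every 15 min. The 10 h OD600 is expressed as % growth versus DMSO-treated cells (100%).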

OmpT protease = OmpT protease (Escherichia coli, UniProt P09169); experiment: OmpT protease activity, compound added after OmpT folding was completed; format: biochemical; conditions: 100 μM, added 2 h after start of folding reaction
OmpT protease, sequence (P09169 21-317): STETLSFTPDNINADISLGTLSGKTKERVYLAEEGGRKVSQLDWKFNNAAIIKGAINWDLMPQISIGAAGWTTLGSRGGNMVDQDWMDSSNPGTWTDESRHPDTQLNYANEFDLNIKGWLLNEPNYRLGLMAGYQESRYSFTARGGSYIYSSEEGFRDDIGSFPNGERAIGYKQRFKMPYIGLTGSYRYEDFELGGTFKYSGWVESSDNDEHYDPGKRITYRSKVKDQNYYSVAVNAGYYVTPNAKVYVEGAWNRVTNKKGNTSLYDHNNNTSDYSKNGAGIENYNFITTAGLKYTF
In short: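 BAM proteoliposomes (2 μM) mixed with SurA (140 μM) and denatured OmpT (20 μM) subreactions in Tris/HCl, pH 6.5, and held 2 h at 30 °C to prefold OmpT. Then combined with a subreaction of test compound (200 μM) or DMSO plus fluorogenic peptide; concentrations are per subreaction. Cleavage read at ex 330/em 430 nm for 80 min at 30 °C. Slope-based activity relative to DMSO.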

[2] = system: E. coli MC4100 expressing FhuA ΔC/Δ4L; experiment: Growth inhibition of E. coli expressing open channel FhuA ΔC/Δ4L; format: cell-based, Escherichia coli; conditions: E. coli MC4100, LB, 10 h
Bacillus subtilis 168 = experiment: MIC against bacterial strains; format: cell-based
In short: as §1

[3] = system: Rcs stress response (PrprA-mNG reporter) in E. coli TOP10F′ cells; experiment: Rcs stress reporter assay; format: cell-based; conditions: Escherichia coli, 3 h, read-out: stress reporter EC50 PrprA-mNG
In short: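 TOP10F′ with pUA66-PrprA-mNG, at OD600 0.05 in M9, dispensed onto a 1:3 test-compound dilution series in 384-well plates. Positive control is an Hbp-secretion inhibitor at 200 μM; DMSO is the negative control. After 3 h nonshaken incubation, OD600 and mNG fluorescence (ex 488/em 535 nm) measured. EC50 derived from OD600-corrected fluorescence.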

Enterococcus faecium VRE = experiment: MIC against bacterial strains; format: cell-based; conditions: 10 h
In short: as §1

[4] = system: BAM complex (BamABCDE) reconstituted in proteoliposomes; experiment: OmpT folding in vitro assay with BAM proteoliposomes; format: biochemical, Escherichia coli; conditions: 100 μM compound, OmpT:SurA 1:42 versus 1:7
BAM complex (BamABCDE) reconstituted in proteoliposomes, sequence (P77774 20-392): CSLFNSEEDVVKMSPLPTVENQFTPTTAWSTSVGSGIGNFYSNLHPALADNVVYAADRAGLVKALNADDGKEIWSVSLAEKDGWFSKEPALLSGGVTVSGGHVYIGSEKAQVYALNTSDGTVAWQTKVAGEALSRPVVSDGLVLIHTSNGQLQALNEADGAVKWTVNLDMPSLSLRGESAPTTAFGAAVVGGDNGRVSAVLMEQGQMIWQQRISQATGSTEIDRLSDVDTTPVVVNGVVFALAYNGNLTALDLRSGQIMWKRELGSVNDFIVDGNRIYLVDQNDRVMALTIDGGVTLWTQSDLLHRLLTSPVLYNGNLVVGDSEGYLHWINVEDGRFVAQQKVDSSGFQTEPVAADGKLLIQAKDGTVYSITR
BAM complex (BamABCDE) reconstituted in proteoliposomes, sequence (P0A903 25-344, further chain): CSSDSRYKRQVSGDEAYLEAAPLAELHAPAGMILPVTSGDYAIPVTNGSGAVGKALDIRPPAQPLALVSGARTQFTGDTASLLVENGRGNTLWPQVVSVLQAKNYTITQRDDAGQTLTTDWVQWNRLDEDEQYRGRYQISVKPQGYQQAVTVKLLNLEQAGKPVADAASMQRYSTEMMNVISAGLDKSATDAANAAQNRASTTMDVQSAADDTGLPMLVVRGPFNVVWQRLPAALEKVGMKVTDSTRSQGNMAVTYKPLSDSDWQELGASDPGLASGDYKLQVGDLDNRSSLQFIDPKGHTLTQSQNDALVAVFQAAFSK
BAM complex (BamABCDE) reconstituted in proteoliposomes, sequence (P0A937 20-113, further chain): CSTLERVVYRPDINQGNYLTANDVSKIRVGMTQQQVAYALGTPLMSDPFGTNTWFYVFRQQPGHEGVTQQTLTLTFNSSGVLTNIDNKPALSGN
BAM complex (BamABCDE) reconstituted in proteoliposomes, sequence (P0AC02 20-245, further chain): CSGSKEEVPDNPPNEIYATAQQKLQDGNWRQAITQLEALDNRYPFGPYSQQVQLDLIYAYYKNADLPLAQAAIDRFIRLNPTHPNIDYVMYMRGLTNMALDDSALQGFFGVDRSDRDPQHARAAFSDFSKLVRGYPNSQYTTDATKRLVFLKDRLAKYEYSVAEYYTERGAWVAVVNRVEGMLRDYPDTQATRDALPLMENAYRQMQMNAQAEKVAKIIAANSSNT
In short: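 BAM proteoliposomes (His-tag-purified BamABCDE in DDM, reconstituted into E. coli polar lipids) with test compound and fluorogenic peptide in Tris/HCl, pH 6.5, preincubated 5 min at 30 °C. Mixed with a second subreaction of SurA plus guanidine-denatured OmpT at 1:7 or 1:42 OmpT:SurA. Fluorescence (ex 330/em 430 nm) read every 20 s for 80 min at 30 °C. Linear-phase slopes from three replicates, as % of DMSO.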

HEK293 cells = experiment: HEK293 cell toxicity; format: cell-based; conditions: 48 h, dose-response up to 60 μM; dash = no toxicity
In short: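 HEK293 cells kept in DMEM with 10% FBS at 37 °C, 5% CO2. Test compound dispensed as a 1:3 dilution series from DMSO stocks; DMSO as negative and tamoxifen as positive control. About 2000 cells per well incubated 48 h at 37 °C, 5% CO2, 90% humidity. Viability read with CellTiter-Glo reagent after 2 min shaking.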

[5] = system: OMP levels in E. coli TOP10F′ cells; experiment: Cell envelope protein analysis; format: cell-based, Escherichia coli
In short: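 TOP10F′ cells grown 3 h in LB in flasks with one concentration of test compound. Cells pelleted, sonicated on ice in 10 mM Tris-HCl, 3 mM EDTA, pH 8.0 with protease inhibitors. Envelopes pelleted at 200 000g for 1 h at 4 °C and solubilised overnight at 4 °C in TBS with 1% DDM. SDS-PAGE and immunoblots, loading corrected by OD600; 3 independent experiments.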

[6] = system: secretion of autotransporter Hbp in E. coli MC1601 degP::S210A; experiment: Hbp secretion analysis; format: cell-based, Escherichia coli; conditions: Western blotting
In short: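 MC1061 degP::S210A cells grown in M9 to mid-log, diluted to OD600 0.1, mixed 1:1 with M9 containing test compound or DMSO (0.5% final). Hbp induced from pEH3 with 40 μM IPTG at 37 °C with shaking. Cells spun 5000g for 5 min; supernatant TCA-precipitated overnight at 4 °C. Lysates and medium run on 11% SDS-PAGE, immunoblotted (Hbp passenger, Hbp β-barrel, DegP), loading OD600-corrected.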

Acinetobacter baumannii = experiment: MIC against bacterial strains; format: cell-based; conditions: 10 h
In short: as §1

E. coli TOP10F′ cells = experiment: MIC in E. coli TOP10F′; format: cell-based; conditions: Escherichia coli, 10 h, read-out: toxicity E. coli MIC
In short: as §1

Escherichia coli (K12) = experiment: MIC against bacterial strains; format: cell-based; conditions: 10 h
In short: as §1

[7] = system: heat-shock response (PgroES-mNG reporter) in E. coli TOP10F′ cells; experiment: Heat-shock stress reporter assay; format: cell-based; conditions: Escherichia coli, 3 h, read-out: stress reporter EC50 PgroES-mNG
In short: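 TOP10F′ carrying pEH3-empty and pUA66-PgroES-mNG, at OD600 0.05 in M9, added to 384-well plates with a 1:3 test-compound dilution series. Positive-control wells hold cells with pEH3-ssTorA-Hbp induced by 40 μM IPTG; DMSO controls included. After 3 h nonshaken incubation, OD600 and mNG fluorescence (ex 488/em 535 nm) read. EC50 from OD600-corrected fluorescence.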

[8] = system: σ^E cell envelope stress response (PrpoE-mNG reporter) in E. coli TOP10F′ cells expressing Hbp; experiment: σ^E stress reporter assay; format: cell-based; conditions: Escherichia coli, 3 h, read-out: stress reporter EC50 PrpoE-mNG
[9] = system: Escherichia coli (uropathogenic); experiment: MIC against bacterial strains; format: cell-based; conditions: 10 h
In short: as §1

Klebsiella pneumoniae = experiment: MIC against bacterial strains; format: cell-based; conditions: 10 h
In short: as §1

Enterobacter cloacae = experiment: MIC against bacterial strains; format: cell-based; conditions: 10 h
In short: as §1

[10] = 0.25× MIC, cell envelopes, Western blotting

## Nc1cc(-c2nc3c(c(NCc4ccccc4)n2)CC(N)CC3)ccn1 (stereo not shown) [compound 14, 2-(2-aminopyridin-4-yl)-N4-benzyl-5,6,7,8-tetrahydroquinazoline-4,6-diamine]
E. coli MC4100 cells; compound at 0.25× MIC (2: 12 μM, 14: 25 μM)
  fold decrease of MIC of vancomycin in presence of compound: 4 fold
E. coli MC4100 cells; compound at 0.25× MIC
  MICs of ampicillin and chloramphenicol in presence of compound: largely unaffected
[1]
  MIC: > 200 µM
Pseudomonas aeruginosa
  MIC: 200 µM (≈ 69.3 µg/mL)
E. coli MC4100 bamA101
  antimicrobial effect (MIC) in bamA101 mutant versus wild-type: enhanced antimicrobial effect
OmpT protease
  effect on OmpT protease activity when added after OmpT was folded: inhibiting effect
[2]
  effect of FhuA ΔC/Δ4L expression on MIC of the compound: did not affect
Bacillus subtilis 168; Bacillus subtilis 168, 10 h, highest concentration tested 200 μM
  MIC: >200 µM
Bacillus subtilis 168; Bacillus subtilis, 168, 10 h
  MIC: > 200 µM
[3]
  EC50: 12 µM
Enterococcus faecium VRE
  MIC: > 200 µM
[4]
  influence of 6-fold excess of SurA on the inhibiting effect of the compound: did not influence
HEK293 cells
  toxicity HEK293 LD50: 60 µM
[5]; 0.25× MIC (2: 12 μM, 14: 25 μM), cell envelopes, Western blotting
  levels of the major β-barrel OMPs OmpF, OmpC, and OmpA compared to DMSO: dropped considerably
[5]; [10]
  level of BamA: severely reduced
  levels of lipoproteins BamB and LpoB: largely unaffected
[5]; PhoE expressed from pEH3, 0.25× MIC and 0.5× MIC, 3 h, seminative PAGE
  total levels of PhoE: reduced total levels of PhoE in a dose-dependent manner
[6]; 0.25× MIC, whole cell lysates
  Hbp processing in cells (pro-Hbp): accumulation of pro-Hbp
[6]; 2 and 14 at 0.25× MIC, spent medium
  amount of secreted Hbp passenger in the spent medium: decreased
Acinetobacter baumannii
  MIC: 100 µM (≈ 34.6 µg/mL)
E. coli TOP10F′ cells
  MIC: 100 µM (≈ 34.6 µg/mL)
Escherichia coli (K12)
  MIC: 100 µM (≈ 34.6 µg/mL)
[7]
  EC50: > 60 µM
[8]
  EC50: > 60 µM
[9]
  MIC: > 200 µM
Klebsiella pneumoniae
  MIC: > 200 µM
Enterobacter cloacae
  MIC: > 200 µM

## CN[C@H](CC(C)C)C(=O)N[C@H]1C(=O)N[C@@H](CC(N)=O)C(=O)N[C@H]2C(=O)N[C@H]3C(=O)N[C@H](C(=O)N[C@H](C(=O)O)c4cc(O)cc(O)c4-c4cc3ccc4O)[C@H](O)c3ccc(c(Cl)c3)Oc3cc2cc(c3O[C@@H]2O[C@H](CO)[C@@H](O)[C@H](O)[C@H]2O[C@H]2C[C@](C)(N)[C@H](O)[C@H](C)O2)Oc2ccc(cc2Cl)[C@H]1O [vancomycin, reference compound]
[2]
  permeability upon FhuA ΔC/Δ4L expression: clearly increased

## CC(=O)Nc1cc(-c2nc(O)c3c(n2)CCC(NC(=O)OC(C)(C)C)C3)ccn1 (stereo not shown) [compound 3]
[3]
  EC50: 16 µM
HEK293 cells
  toxicity HEK293 LD50: 20 µM
E. coli TOP10F′ cells
  MIC: 25 µM (≈ 9.99 µg/mL)
[7]
  EC50: > 60 µM
[8]
  EC50: 7 µM

## CCOC(=O)C1=C(O)CCC(NC(=O)OC(C)(C)C)C1 (stereo not shown) [compound 1]
[3]
  EC50: 38 µM
E. coli TOP10F′ cells
  MIC: > 200 µM
[7]
  EC50: > 60 µM
[8]
  EC50: 1 µM
